Data on five molecules can be found in ChEMBL document CHEMBL1127682, “Resolution, absolute stereochemistry, and pharmacology of the S-(+)- and R-(-)-isomers of the apparent partial AMPA receptor agonist (R,S)-2-amino-3-(3-hydroxy-5-phenylisoxazol-4-yl)propionic acid [(R,S)-APPA]” (J Med Chem, 1994).

The structures appear in SMILES notation.

Assay [1] concerns the target Glutamate NMDA receptor. The experiment in a line: Compound was evaluated for the inhibition of binding of [3H]- CPP to NMDA receptor. Format: protein-complex assay.
Assay [2] concerns the target Glutamate receptor ionotropic, NMDA 1 (Rattus norvegicus, UniProt P35439). The experiment in a line: Compound was evaluated for the inhibition of binding of [3H]glycine to NMDA receptor.
The target of assay [3] is Glutamate receptor ionotropic, kainate. The experiment in a line: Compound was evaluated for the inhibition of binding of [3H]-Kainic acid to kianic acid receptor. Format: protein-complex assay.
Assay [4] addresses Glutamate NMDA receptor. The experiment in a line: Compound was evaluated for the inhibition of binding of [3H]- MK-801 to NMDA receptor. Format: protein-complex assay.
The target of assay [5] is T1, Glutamate receptor ionotropic, AMPA (Rattus norvegicus, UniProt P19490+P19491+P19492+P19493). The assay is described as follows: Compound was evaluated for the inhibition of binding of [3H]AMPA to the AMPA receptor. Type of assay: protein-complex assay.
Assay [6] addresses T1, Glutamate receptor ionotropic, AMPA. The assay is described as follows: Compound was evaluated for the antagonist activity on AMPA receptor in rat cortical wedge preparation. Format: functional.
For assay [7] the target is unchanged. The experiment in a line: Compound was evaluated for the agonist activity on AMPA receptor in rat cortical wedge preparation. Format: functional.
The next assay is filed under the species Rattus norvegicus. The experiment in a line: The compound was evaluated for agonist sensitivity to antagonist NBQX. Type of assay: functional. The gist of the method:
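Rat cortical wedges (500-μm, cortex plus corpus callosum) superfused with Mg2+- and Ca2+-free oxygenated Krebs buffer at room temperature; agonist depolarization concentration-response curves recorded with and without 0.5 μM NBQX; pKi calculated from the parallel shift; means ± SEM of at least three experiments.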

Usually IC50 stands for the concentration needed to halve the response being measured. A higher IC50 goes with weaker potency in that assay. Usually Ki stands for a dissociation constant, usually derived from enzyme kinetics or from competition with a known ligand. A lower Ki goes with higher affinity. As a reminder, the EC50 is the concentration that produces a half-maximal response. Low values mean an effect from little substance, high ones a need for much substance.

`N[C@H](Cc1c(O)noc1-c1ccccc1)C(=O)O`: the IC50 (on Glutamate NMDA receptor [1]; in assay [2]; in assay [3]; at Glutamate NMDA receptor [4]; in assay [5]) was more than 100 µM in each case. Besides, the affinity in assay [6] corresponds to a Ki of 286 µM.
For the molecule `N[C@@H](Cc1c(O)noc1-c1ccccc1)C(=O)O`, the concentration for half-maximal inhibition (IC50) on Glutamate NMDA receptor [1] is more than 100 µM; in assay [2], more than 100 µM; in assay [3], more than 100 µM; on Glutamate NMDA receptor [4], more than 100 µM; in assay [5], 6 µM. Moreover, in assay [7], the EC50 is 230 µM. For the same molecule, the “Log Ki” value in the assay listed under Rattus norvegicus is given as -6.3.
As to `NC(Cc1c(O)noc1-c1ccccc1)C(=O)O` (racemic), the IC50 on Glutamate NMDA receptor [1] was more than 100 µM; in assay [2] it was more than 100 µM; in assay [3], more than 100 µM; on Glutamate NMDA receptor [4], more than 100 µM; in assay [5] it was 35 µM. In addition, the EC50 in assay [7] is 385 µM.
On to `Cc1onc(O)c1CC(N)C(=O)O` (racemic) [(R,S)-AMPA], for which the “Log Ki” value in the assay listed under Rattus norvegicus is -6.56.
On to `C=C(C)[C@H]1CN[C@H](C(=O)O)[C@H]1CC(=O)O` [KAINIC ACID], for which the IC50 (on Glutamate NMDA receptor [1]; in assay [2]; at Glutamate NMDA receptor [4]) was more than 100 µM in each case. The “Log Ki” value in the assay listed under Rattus norvegicus was -5.42.
